Square brackets hold non-standard residues; d marks the D form. Peptide text beside a SMILES is read from it. Hyp = O=C(O)[C@@H]1C[C@@H](O)CN1; Ahx = NCCCCCC(=O)O

One may read the EC50 as the concentration giving half of the maximal effect. A high value points to a need for much substance.

In assay [1] the target is T1, von Hippel-Lindau disease tumor suppressor/Bromodomain-containing protein 4 (Homo sapiens) (UniProt O60885+P40337). The experiment in a line: PROTAC activity at VHL/BDR4 ET domain in human MCF7 cells assessed as degradation by measuring fold change in remaining BRD4 level at 2.5 uM incubated for 24 hrs by immunoblotting analysis (reference value: […]). The format is cell-based. In general terms: In western blotting, separated proteins are transferred to a membrane and probed.
T1 sequence (P40337 whole entry, looked up, other chains not shown, the tested form may be a part): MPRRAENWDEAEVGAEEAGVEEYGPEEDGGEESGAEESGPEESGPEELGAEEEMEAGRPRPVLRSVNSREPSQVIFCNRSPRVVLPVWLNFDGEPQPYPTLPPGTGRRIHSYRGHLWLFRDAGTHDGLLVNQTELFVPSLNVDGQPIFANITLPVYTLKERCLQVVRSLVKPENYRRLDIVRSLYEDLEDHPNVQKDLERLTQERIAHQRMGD

In assay [2] the target is T1, von Hippel-Lindau disease tumor suppressor/Bromodomain-containing protein 4 (Homo sapiens). The experiment in a line: PROTAC activity at VHL/BDR4 ET domain in human MCF7 cells assessed as degradation by measuring fold change in remaining BRD4 level at 10 uM incubated for 24 hrs by immunoblotting analysis (reference value: […]). The format is cell-based.
The target is the same in assay [3]. The experiment in a line: PROTAC activity at VHL/BDR4 ET domain in human MCF7 cells assessed as degradation by measuring fold change in remaining BRD4 level at 10 uM incubated for 12 hrs by immunoblotting analysis (reference value: […]). The format is cell-based.
In assay [4] the target is T2, von Hippel-Lindau disease tumor suppressor/Bifunctional arginine demethylase and lysyl-hydroxylase JMJD6 (Homo sapiens) (UniProt P40337+Q6NYC1). The experiment in a line: PROTAC activity at VHL/JMJD6 in human MCF7 cells assessed as degradation by measuring fold change in remaining JMJD6 level at 10 uM incubated for 24 hrs in presence of TAT-PiET by immunoblotting analysis relative to TAT/TAT-PROTAC. The format is cell-based. In outline:
(§1)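 MCF7 cells were left untreated or given TAT, TAT-PROTAC, TAT-PiET or the PROTAC peptide (each 10 μM) for 24 h. Lysates were immunoblotted with β-actin for loading. Three repeats, quantified in the Supporting Table.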

For assay [5], the target named is T1, von Hippel-Lindau disease tumor suppressor/Bromodomain-containing protein 4 (Homo sapiens). Nature of the assay: PROTAC activity at VHL/BDR4 ET domain in human MCF7 cells assessed as degradation by measuring fold change in remaining BRD4 level at 10 uM incubated for 24 hrs in presence of TAT by immunoblotting analysis relative to TAT/TAT-PROTAC. The format is cell-based. The procedure, abridged: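 MCF7 cells are treated with PROTAC peptide (dose series, or 10 μM over a time course, or 10 μM with or without MG132 10 μM) for up to 24 h. Comparators are TAT, TAT-PiET, or TAT-PROTAC at 10 μM. BRD4 is measured by immunoblot, normalised to β-actin; three repeats.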

For assay [6], the target named is T2, von Hippel-Lindau disease tumor suppressor/Bifunctional arginine demethylase and lysyl-hydroxylase JMJD6 (Homo sapiens). The experiment in a line: PROTAC activity at VHL/JMJD6 in human MCF7 cells assessed as degradation by measuring fold change in remaining JMJD6 level at 10 uM incubated for 24 hrs in presence of TAT by immunoblotting analysis relative to TAT/TAT-PROTAC. The format is cell-based. The procedure, abridged:
as §1

For assay [7], the target named is T1, von Hippel-Lindau disease tumor suppressor/Bromodomain-containing protein 4 (Homo sapiens). Nature of the assay: PROTAC activity at VHL/His-tagged BDR4 ET domain (1 to 470 residues) (unknown origin) transfected in MCF7 cells assessed as degradation by measuring fold change in remaining BRD4 level at 10 uM incubated for 24 hrs by immunoblotting analysis (reference value: […]). The format is cell-based.

For assay [8] the target is unchanged. The experiment in a line: PROTAC activity at VHL/His-tagged BDR4 ET domain (1 to 470 residues) (unknown origin) transfected in MCF7 cells assessed as degradation by measuring fold change in remaining BRD4 level at 10 uM incubated for 12 hrs by immunoblotting analysis (reference value: […]). The format is cell-based.
The target is the same in assay [9]. The experiment in a line: PROTAC activity at VHL/His-tagged BDR4 ET domain (471 to 730 residues) (unknown origin) transfected in MCF7 cells assessed as degradation by measuring fold change in remaining BRD4 level at 5 uM incubated for 24 hrs by immunoblotting analysis (reference value: […]). The format is cell-based.
For assay [10] the target is unchanged. Nature of the assay: PROTAC activity at VHL/His-tagged BDR4 ET domain (471 to 730 residues) (unknown origin) transfected in MCF7 cells assessed as degradation by measuring fold change in remaining BRD4 level at 10 uM incubated for 24 hrs by immunoblotting analysis (reference value: […]). The format is cell-based.
The target is the same in assay [11]. The experiment in a line: PROTAC activity at VHL/His-tagged BDR4 ET domain (471 to 730 residues) (unknown origin) transfected in MCF7 cells assessed as degradation by measuring fold change in remaining BRD4 level at 20 uM incubated for 24 hrs by immunoblotting analysis (reference value: […]). The format is cell-based.
The target is the same in assay [12]. Nature of the assay: PROTAC activity at VHL/His-tagged BDR4 ET domain (471 to 730 residues) (unknown origin) transfected in MCF7 cells assessed as degradation by measuring fold change in remaining BRD4 level at 10 uM incubated for 12 hrs by immunoblotting analysis (reference value: […]). The format is cell-based.
Assay [13] shares this target. The experiment in a line: PROTAC activity at VHL/His-tagged BDR4 […] (unknown origin) transfected in MCF7 cells assessed as degradation by measuring fold change in remaining BRD4 level at 10 uM incubated for 12 hrs by immunoblotting analysis (reference value: […]). The format is cell-based.
The target is the same in assay [14]. Nature of the assay: PROTAC activity at VHL/His-tagged BDR4 ET domain (1047 to 1362 residues) (unknown origin) transfected in MCF7 cells assessed as degradation by measuring fold change in remaining BRD4 level at 5 uM incubated for 24 hrs by immunoblotting analysis (reference value: […]). The format is cell-based.
Assay [15] has the same target. Nature of the assay: PROTAC activity at VHL/His-tagged BDR4 ET domain (1047 to 1362 residues) (unknown origin) transfected in MCF7 cells assessed as degradation by measuring fold change in remaining BRD4 level at 20 uM incubated for 24 hrs by immunoblotting analysis (reference value: […]). The format is cell-based.
Assay [16] has the same target. The experiment in a line: PROTAC activity at VHL/His-tagged BDR4 ET domain (1047 to 1362 residues) (unknown origin) transfected in MCF7 cells assessed as degradation by measuring fold change in remaining BRD4 level at 10 uM incubated for 12 hrs by immunoblotting analysis (reference value: […]). The format is cell-based.
Assay [17] deals with MCF7. Nature of the assay: Cytotoxicity against human MCF7 cells incubated for 1 week by CellTiter 96 Aqueous One Solution based assay. The format is functional, cell-based. The following applies: MCF7, 168 h. The procedure, abridged: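 Cells (2 × 10^3/well, DMEM + 10% FBS, 37 °C, 5% CO2) treated with a concentration gradient of peptide for 1 week. MTS reagent added for 1 h, absorbance read at 490 nm, EC50 derived.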

Another assay has as its system MDA-MB-231. The experiment in a line: Cytotoxicity against human MDA-MB-231 cells incubated for 1 week by CellTiter 96 Aqueous One Solution based assay. The format is functional, cell-based. The following applies: MDA-MB-231, 168 h. The procedure, abridged:
(§2)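 Cells grown in RPMI-1640 (T47D, BT549) or DMEM (MDA-MB-231) with 10% FBS, 37 °C, 5% CO2. Seeded 2 × 10^3/well, exposed to a gradient concentration of peptide for 1 week. MTS-type reagent added 20 μL per 100 μL medium, 1 h at 37 °C, absorbance read at 490 nm. EC50 derived from the concentration–response curve.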

The next assay relates to BT-549. Nature of the assay: Cytotoxicity against human BT-549 cells incubated for 1 week by CellTiter 96 Aqueous One Solution based assay. The format is functional, cell-based. The following applies: BT-549, 168 h. The procedure, abridged: as §2
The next assay has as its system T47D. Nature of the assay: Cytotoxicity against human T47D cells incubated for 1 week by CellTiter 96 Aqueous One Solution based assay. The format is functional, cell-based. The following applies: 168 h. The procedure, abridged:
as §2

Assay [18] has as its system MCF7. Nature of the assay: Inhibition of His-tagged BRD4 ET domain to Flag-tagged JMJD6 (unknown origin) protein-protein interaction in human MCF7 cells assessed as fold decrease in His-tagged BRD4 ET level at 10 uM incubated for 12 hrs by immunoblotting assay (reference value: […]). The format is cell-based.

Take `CC[C@H](C)[C@H](NC(=O)[C@H](Cc1ccc(O)cc1)NC(=O)[C@@H]1C[C@@H](O)CN1C(=O)[C@H](C)NC(=O)[C@@H](NC(=O)CCCCCNC(=O)[C@H](CCC(=O)O)NC(=O)CNC(=O)[C@H](CS)NC(=O)[C@H](CCCCN)NC(=O)[C@H](Cc1ccccc1)NC(=O)[C@H](CCCCN)NC(=O)[C@H](CCC(N)=O)NC(=O)[C@H](CC(N)=O)NC(=O)[C@H](CCCNC(=N)N)NC(=O)[C@H](CCCNC(=N)N)NC(=O)[C@H](CCCNC(=N)N)NC(=O)[C@H](CCCNC(=N)N)NC(=O)[C@H](CCC(N)=O)NC(=O)[C@H](CCCNC(=N)N)NC(=O)[C@H](CCCNC(=N)N)NC(=O)[C@H](CCCCN)NC(=O)[C@H](CCCCN)NC(=O)[C@H](CCCNC(=N)N)NC(=O)CNC(=O)[C@@H](N)Cc1ccc(O)cc1)[C@@H](C)CC)C(=O)O` (H-YGRKKRRQRRRRNQKFKCGE[Ahx]IA[Hyp]YI-OH): the fold change (FC) amounted to 0.92 in assay [1]; 0.26 in assay [2]; 0.55 in assay [3]; 0.84 in [4]; 0.63 in assay [5]; 0.61 in assay [6]. Besides, the fold change (FC) came out at 1.11 in assay [7]; 1.11 in assay [8]; 0.8 in [9]; 0.68 in [10]; 0.6 in [11]; 0.9 in assay [12]. Besides, the fold change (FC) amounted to 0.99 in [13], 1.09 in assay [14], 1.05 in assay [15] and 1.11 in assay [16].

As to H-YGRKKRRQRRRRNQKFKCGE-OH, the EC50 in the assay with MCF7 [17] was determined as 8.13 µM; with MDA-MB-231, 4.68 µM; with BT-549, 32.3 µM; in the assay on T47D, 13.3 µM. In the assay with MCF7 [18], the fold change (FC) is 0.49.

The values above are taken from ChEMBL document CHEMBL5543129, “Peptide Inhibitor Targeting the Extraterminal Domain in BRD4 Potently Suppresses Breast Cancer Both In Vitro and In Vivo” (J Med Chem, 2024).
